# Reference: article PMC3889329 (Diabetes Therapy, 2013)
# “Also recorded” adds a separate entry of the source.
# How the values were obtained:
# [1] = tested on: patients with type 2 diabetes mellitus; assay: Safety and tolerability; type: in vivo, human; conditions: for Diarrhea / Headache / Hypoglycemia / Patients with any AE / Pruritus: N = 9
# Procedure, shortened: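 This was a double-blind, multiple rising dose trial with patients randomized 3:1 to active or placebo per dose group. Oral dosing was once daily: a single dose on day 1, then days 3–9. Adverse events were recorded, and relatedness was investigator-defined. Hypoglycemia was defined as blood glucose <3.5 mmol/L. An end-of-study examination was done on days 15–21. Analysis was descriptive, randomized set (n = 48).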
# [2] = tested on: patients with type 2 diabetes mellitus; assay: Laboratory electrolyte and lipid measurements; type: in vivo, human; conditions: normalized to a standard reference range
# [3] = tested on: patients with type 2 diabetes mellitus; assay: Urine volume and micturition frequency; type: in vivo, human
# Procedure, shortened: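 Urine volume and micturition frequency were recorded under controlled fluid intake, with oral once-daily dosing of test compound or placebo taken with 240 mL water. Dosing was a single dose on day 1, then days 3–9. Placebo was given within each dose group at a 3:1 active:placebo randomization.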
# [4] = Pharmacokinetics in plasma and urine; type: in vivo, human
# Procedure, shortened: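 Plasma was sampled pre-dose on days −2, −1, 1, 2, 3 and 5–9, up to 48 h after the day 1 single dose and up to 72 h after the day 9 dose. Urine was collected on days 1 and 9. Analysis was by HPLC–MS/MS (LLOQ 1.11 nmol/L plasma, 4.44 nmol/L urine). AUC used linear-up/log-down trapezoids. Steady state was assessed from day 5–9 troughs with a log-scale repeated-measures model. n = 36.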
# [5] = tested on: patients with type 2 diabetes mellitus; assay: Urinary glucose excretion; type: in vivo, human; conditions: day 1
# Procedure, shortened: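 All urine was collected over 24 h on days −2, −1, 1, 8 and 9, extended to 48 h after day 1 and 72 h after day 9. Ae0–24 was measured after a single dose with OGTT (75 g glucose, day 1) and after multiple daily doses, fasting (day 8) or with OGTT (day 9). Results are mean (SD) for the treated set.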
# [6] = tested on: patients with type 2 diabetes mellitus; assay: Fasting plasma glucose; type: in vivo, human; conditions: day 10, 1 day after the last dose
# Procedure, shortened: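 Fasting plasma glucose was measured after a 10 h overnight fast. Dosing was oral, once daily with 240 mL water: a single dose on day 1, none on day 2, then daily on days 3–9. Patients were randomized 3:1 to test compound or placebo within each dose group (2.5, 10, 25, 100 mg; n = 12 per group). Descriptive statistics used the treated set (n = 48).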
# [7] = tested on: patients with type 2 diabetes mellitus; assay: Weighted mean daily glucose; type: in vivo, human; conditions: for Mean MDG, mean (least squares) change from baseline to day 8: baseline day −2
# Procedure, shortened: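 Eight-point weighted mean daily glucose was calculated as the 24 h glucose AUEC0–24 divided by 24 h. It was measured under standardized meals without OGTT on day −2 (baseline) and day 8, after multiple once-daily oral doses. Change from baseline is given as least squares means. Analysis used the treated set.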
# SGLT2 = conditions: in vitro, cited from earlier work
# SGLT1 = conditions: in vitro; cited from earlier work
# healthy volunteers = conditions: single oral doses; cited from earlier work
smiles,measurement,setting,value
OC[C@H]1O[C@@H](c2ccc(Cl)c(Cc3ccc(O[C@H]4CCOC4)cc3)c2)[C@H](O)[C@@H](O)[C@@H]1O [Empagliflozin],Diarrhea,[1]; 2.5 mg qd,2 (22.2) n (%)
same,Headache,[1]; 2.5 mg qd,0 n (%)
same,Hypoglycemia,[1]; 2.5 mg qd,0 n (%)
same,Patients with any AE,[1]; 2.5 mg qd,6 (66.7) n (%)
same,Pruritus,[1]; 2.5 mg qd,1 (11.1) n (%)
same,Diarrhea,[1]; 10 mg qd,0 n (%)
same,Headache,[1]; 10 mg qd,1 (11.1) n (%)
same,Hypoglycemia,[1]; 10 mg qd,2 (22.2) n (%)
same,Patients with any AE,[1]; 10 mg qd,5 (55.6) n (%)
same,Pruritus,[1]; 10 mg qd,0 n (%)
same,Diarrhea,[1]; 25 mg qd,0 n (%)
same,Headache,[1]; 25 mg qd,2 (22.2) n (%)
same,Hypoglycemia,[1]; 25 mg qd,1 (11.1) n (%)
same,Patients with any AE,[1]; 25 mg qd,5 (55.6) n (%)
same,Pruritus,[1]; 25 mg qd,1 (11.1) n (%)
same,Diarrhea,[1]; 100 mg qd,0 n (%)
same,Headache,[1]; 100 mg qd,0 n (%)
same,Hypoglycemia,[1]; 100 mg qd,0 n (%)
same,Patients with any AE,[1]; 100 mg qd,3 (33.3) n (%)
same,Pruritus,[1]; 100 mg qd,0 n (%)
same,Frequency of AEs,[1]; all patients receiving empagliflozin,52.8%
same,Patients with hypoglycemic events (blood glucose <3.5 mmol/L),"[1]; all within 5 h of OGTT administration, moderate intensity",Three
same,Patients with AE leading to discontinuation of study treatment,"[1]; cellulitis, moderate intensity, not believed related to study medication",1 patient
same,Tolerability,[1]; multiple once-daily oral doses 2.5–100 mg,well tolerated
same,Fatalities or serious AEs,[1]; treatment period,no fatalities or serious AEs
same,Urinary tract or genital tract infections,[1]; treatment period,No urinary tract or genital tract infections were reported
same,"Calcium, mean (SD), last value on treatment",[2]; 2.5 mg qd,2.3 (0.1) mmol/l
same,"HDL-cholesterol, mean (SD), last value on treatment",[2]; 2.5 mg qd,16 (18) mg/dL
same,"Potassium, mean (SD), last value on treatment",[2]; 2.5 mg qd,4.2 (0.3) mmol/l
same,"Sodium, mean (SD), last value on treatment",[2]; 2.5 mg qd,140 (2) mmol/l
same,"Total cholesterol, mean (SD), last value on treatment",[2]; 2.5 mg qd,175 (11) mg/dL
same,"Triglycerides, mean (SD), last value on treatment",[2]; 2.5 mg qd,171 (65) mg/dL
same,"HDL-cholesterol, mean (SD), last value on treatment","[2]; 10 mg qd, N = 8",31 (18) mg/dL
same,"Calcium, mean (SD), last value on treatment",[2]; 10 mg qd,2.3 (0.1) mmol/l
same,"Potassium, mean (SD), last value on treatment",[2]; 10 mg qd,4.4 (0.3) mmol/l
same,"Sodium, mean (SD), last value on treatment",[2]; 10 mg qd,140 (1) mmol/l
same,"Total cholesterol, mean (SD), last value on treatment",[2]; 10 mg qd,171 (25) mg/dL
same,"Triglycerides, mean (SD), last value on treatment",[2]; 10 mg qd,114 (42) mg/dL
same,"Calcium, mean (SD), last value on treatment",[2]; 25 mg qd,2.3 (0.1) mmol/l
same,"HDL-cholesterol, mean (SD), last value on treatment",[2]; 25 mg qd,41 (17) mg/dL
same,"Potassium, mean (SD), last value on treatment",[2]; 25 mg qd,4.1 (0.3) mmol/l
same,"Sodium, mean (SD), last value on treatment",[2]; 25 mg qd,139 (2) mmol/l
same,"Total cholesterol, mean (SD), last value on treatment",[2]; 25 mg qd,174 (13) mg/dL
same,"Triglycerides, mean (SD), last value on treatment",[2]; 25 mg qd,89 (26) mg/dL
same,"Calcium, mean (SD), last value on treatment",[2]; 100 mg qd,2.3 (0.1) mmol/l
same,"HDL-cholesterol, mean (SD), last value on treatment",[2]; 100 mg qd,37 (18) mg/dL
same,"Potassium, mean (SD), last value on treatment",[2]; 100 mg qd,4.5 (0.3) mmol/l
same,"Sodium, mean (SD), last value on treatment",[2]; 100 mg qd,139 (2) mmol/l
same,"Total cholesterol, mean (SD), last value on treatment",[2]; 100 mg qd,174 (11) mg/dL
same,"Triglycerides, mean (SD), last value on treatment",[2]; 100 mg qd,97 (27) mg/dL
same,Mean (SD) micturition day frequency,"[3]; 2.5 mg qd, Day 1, day 07:00–18:59",6.0 (1.2)
same,Mean (SD) micturition night frequency,"[3]; 2.5 mg qd, Day 1, night 19:00–06:59",3.7 (1.5)
same,Mean (SD) micturition day frequency,"[3]; 2.5 mg qd, Day 8, day 07:00–18:59",6.6 (1.8)
same,Mean (SD) micturition night frequency,"[3]; 2.5 mg qd, Day 8, night 19:00–06:59",3.7 (1.2)
same,Mean (SD) micturition day frequency,"[3]; 2.5 mg qd, Day 9, day 07:00–18:59",6.4 (1.9)
same,Mean (SD) micturition night frequency,"[3]; 2.5 mg qd, Day 9, night 19:00–06:59",3.4 (1.3)
same,Mean (SD) micturition day frequency,"[3]; 10 mg qd, Day 1, day 07:00–18:59",8.3 (1.7)
same,Mean (SD) micturition night frequency,"[3]; 10 mg qd, Day 1, night 19:00–06:59",3.8 (0.8)
same,Mean (SD) micturition day frequency,"[3]; 10 mg qd, Day 8, day 07:00–18:59",6.8 (1.6)
same,Mean (SD) micturition night frequency,"[3]; 10 mg qd, Day 8, night 19:00–06:59",4.0 (1.7)
same,Mean (SD) micturition day frequency,"[3]; 10 mg qd, Day 9, day 07:00–18:59",8.9 (1.7)
same,Mean (SD) micturition night frequency,"[3]; 10 mg qd, Day 9, night 19:00–06:59",3.7 (0.5)
same,Mean (SD) micturition day frequency,"[3]; 25 mg qd, Day 1, day 07:00–18:59",7.8 (2.6)
same,Mean (SD) micturition night frequency,"[3]; 25 mg qd, Day 1, night 19:00–06:59",4.3 (1.0)
same,Mean (SD) micturition day frequency,"[3]; 25 mg qd, Day 8, day 07:00–18:59",7.0 (1.6)
same,Mean (SD) micturition night frequency,"[3]; 25 mg qd, Day 8, night 19:00–06:59",4.8 (1.6)
same,Mean (SD) micturition day frequency,"[3]; 25 mg qd, Day 9, day 07:00–18:59",8.2 (2.0)
same,Mean (SD) micturition night frequency,"[3]; 25 mg qd, Day 9, night 19:00–06:59",4.1 (1.4)
same,Mean (SD) micturition day frequency,"[3]; 100 mg qd, Day 1, day 07:00–18:59",7.9 (2.4)
same,Mean (SD) micturition night frequency,"[3]; 100 mg qd, Day 1, night 19:00–06:59",3.6 (1.1)
same,Mean (SD) micturition day frequency,"[3]; 100 mg qd, Day 8, day 07:00–18:59",6.9 (1.5)
same,Mean (SD) micturition night frequency,"[3]; 100 mg qd, Day 8, night 19:00–06:59",4.7 (1.5)
same,Mean (SD) micturition day frequency,"[3]; 100 mg qd, Day 9, day 07:00–18:59",8.4 (2.5)
same,Mean (SD) micturition night frequency,"[3]; 100 mg qd, Day 9, night 19:00–06:59",3.7 (1.0)
same,Change in micturition frequency compared with placebo,[3]; controlled fluid intake conditions,no changes in urine volume or micturition frequency; also recorded: no changes to micturition frequency
same,Accumulation at steady state,[4]; 2.5–100 mg qd,up to 23%
same,half-life,"[4]; human, plasma, oral, Mean t 1/2 at steady state, day 9, range over 2.5–100 mg qd",10.3 to 18.8 h
same,Tmax,"[4]; human, plasma, po",1.5 to 3 h
same,Steady state reached by,"[4]; repeated once-daily dosing, trough concentrations days 5–8",≤ 5 days
same,Amount of glucose excreted in the urine over 24 h (Ae0–24),"[5]; 2.5 mg single dose, OGTT conditions",46.3 g
same,Increase in UGE with fourfold dose increase from 2.5 to 10 mg,[5]; single dose,more than a twofold increase
same,Increase in UGE with fourfold dose increase from 25 to 100 mg,[5]; single dose,~1.2 fold
same,FPG lower than on day 1,[6],at least 14%
same,"Mean MDG (SD), Day 8","[7]; 2.5 mg qd, without OGTT",134 (42.7) mg/dL
same,"Mean MDG change from baseline to day 8, difference to placebo","[7]; 2.5 mg qd, without OGTT","−15.5, p < 0.05 mg/dL"
same,"Mean MDG, mean (least squares) change from baseline to day 8","[7]; 2.5 mg qd, without OGTT",-29.0 mg/dL
same,"Mean MDG (SD), Day 8","[7]; 10 mg qd, n = 8, without OGTT",124 (18.9) mg/dL
same,"Mean MDG change from baseline to day 8, difference to placebo","[7]; 10 mg qd, without OGTT","−23.5, p < 0.01 mg/dL"
same,"Mean MDG, mean (least squares) change from baseline to day 8","[7]; 10 mg qd, without OGTT",-37.0 mg/dL
same,"Mean MDG (SD), Day 8","[7]; 25 mg qd, without OGTT",133 (36.2) mg/dL
same,"Mean MDG change from baseline to day 8, difference to placebo","[7]; 25 mg qd, without OGTT","−15.0, p = 0.052 mg/dL"
same,"Mean MDG, mean (least squares) change from baseline to day 8","[7]; 25 mg qd, without OGTT",-28.5 mg/dL
same,"Mean MDG (SD), Day 8","[7]; 100 mg qd, without OGTT",154 (17.9) mg/dL
same,"Mean MDG change from baseline to day 8, difference to placebo","[7]; 100 mg qd, without OGTT","−10.6, p = 0.168 mg/dL"
same,"Mean MDG, mean (least squares) change from baseline to day 8","[7]; 100 mg qd, without OGTT",-24.1 mg/dL
same,"pIC50 (SE), inhibition of SGLT2",SGLT2,8.5
same,IC50,"SGLT2; read-out: IC50, inhibition of SGLT2",3.1 nM
same,Selectivity for SGLT2 over SGLT1,SGLT1,"> 2,500 fold"
same,Tolerability,healthy volunteers,well tolerated
